# Assay outcomes (PubChem)
# The list is not random: actives were taken first. Their share in the collection is about 1.7%.
# T cell modulator: modulates CD8 T cell binding to vesicles | 2C CD8+ T cell-vesicle binding, flow cytometry; hits give low values | response (vesicle binding), % at 7 µM | 0.068% of 330,000 active;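 active = response, share of CD8 T cells binding vesicles, and their 90th percentile fluorescence all below set limits, cut at about 80% in these data, passing the limit was not always enough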;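 also: values below 100% mean blocked vesicle binding to the CD8+ T cells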
#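 System: murine 2C transgenic CD8+ T lymphocytes; also added: QL9-loaded Drosophila micro-vesicles; times: binding 1.5 h at 37 °C; measured by: flow cytometry, PE anti-B7-1 (FL2) versus Alexa647 anti-CD8 (FL8), PFA-fixed; control set: Peptide-free naked vesicles (low) and QL9 vesicles with 0.7% DMSO vehicle (high)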
# JMJD2C inh: inhibitors of human GASC-1 (JMJD2C) demethylase; GST-JMJD2C(1-420) H3K9me3 demethylation, DELFIA europium; inhibition, % at 2.35 µM; 0.069% of 330,000 active; AID 2099;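 active = more than half of a compound's replicate wells show inhibition beyond 50%, single wells judged on their own value; inconclusive = some, but no more than half, of replicates pass 50% inhibition; inactive = no replicate passes 50% inhibition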;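 also: signal counts dimethyl H3K9 product captured on neutravidin plate; 0% = median of DMSO wells and 100% = 0.3 times that DMSO median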
# m5-HT2A agonist: activates the mouse 5-HT2A serotonin receptor; P35363; CHO-K1 mHTR2A beta-arrestin complementation, luminescence; percent of 30 µM serotonin response; activation, % at 7.6 µM; 0.66% of 360,000 active; AID 624169;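 active = activation above a run cutoff, the mean activation of all tested compounds plus 3 SD, cut at about 14% in these data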;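 also: 0% = plate median of compound wells and 100% = 30 µM serotonin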
# PP5 primary: PP5 (human) phosphatase inhibition | P53041 | purified PP5c, OMFP substrate fluorescence | inhibition, % at 6.7 µM | 0.18% of 320,000 active;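 active = inhibition above the campaign's mean inhibition across all tested compounds plus 3 SD, cut at about 9.5% in these data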;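 also: 0% = DMSO only and 100% = 100 µM cantharidin control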
# PP1 inh: PP1-alpha (human) inhibition in PP5 counter-screen; AID 2235; inhibition, % at 6.7 µM; P62136; purified PP1alpha, OMFP fluorescence; 0.9% of 320,000 active;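 active = inhibition above the mean inhibition of all tested compounds plus 3 SD, computed separately for each screening campaign, cut at about 15% in these data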
# Target sequence (P62136 whole entry, looked up): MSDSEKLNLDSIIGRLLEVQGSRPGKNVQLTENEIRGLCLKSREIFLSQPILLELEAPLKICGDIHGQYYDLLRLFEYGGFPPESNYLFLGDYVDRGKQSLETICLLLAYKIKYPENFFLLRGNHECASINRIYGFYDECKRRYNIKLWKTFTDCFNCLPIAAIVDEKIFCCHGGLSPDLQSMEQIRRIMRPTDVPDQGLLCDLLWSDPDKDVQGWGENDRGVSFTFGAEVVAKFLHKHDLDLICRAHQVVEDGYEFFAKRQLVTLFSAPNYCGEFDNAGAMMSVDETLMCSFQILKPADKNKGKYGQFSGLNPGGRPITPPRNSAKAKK
# PP1 inh confirm: confirmation of human PP1 phosphatase inhibitors | purified PP1alpha, OMFP substrate fluorescence | 52% of 1,900 active | shares compounds with PP1 inh | inhibition, % at 6.7 µM;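 active = mean PP1 inhibition above a set limit taken from the earlier primary screen, cut at about 15% in these data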
# PP5 inh counter: PP5 phosphatase inhibition, counter-screen for PP1 inhibitors. shares compounds with PP1 inh. purified PP5c, OMFP fluorescence. inhibition, % at 6.7 µM. 4% of 1,900 active. AID 2360;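 active = mean PP5 inhibition over triplicate wells above about 9.5% taken from the earlier PP1 screen, limit read from the data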
# An asterisk follows results filed as active; ? = inconclusive; · = no result shown.
SMILES,T cell modulator,JMJD2C inh,m5-HT2A agonist,PP5 primary,PP1 inh,PP1 inh confirm,PP5 inh counter
C#CCOCCOCCOCCNc1nc(N2CCN(C(=O)CCCCCCCCCCNC(=O)[C@@H](CCC(=O)O)n3cc(CCCCCN)nn3)CC2)nc(N2CCN(C(=O)CCCCCCCCCCNC(=O)[C@H](CCCCN)n3cc(C[C@@H](C)CC)nn3)CC2)n1,408,·,1,1,18*,11,2
COc1cc2c(C#N)c(N3CCCC3)nc(N)c2c(N)n1,324,7,1,2,0,·,·
CCC1CCCCN1S(=O)(=O)c1ccc(C(=O)Nc2nnc(-c3cccs3)o2)cc1 (configuration not stated),212,7,1,3,41*,33*,2
CCOC(=O)C1=C(c2ccccc2)NC(N)=NC1c1ccc(OCc2ccc(Cl)cc2)c(OC)c1 (configuration not stated),205,-17,-2,5,25*,29*,0
Cc1cc(N/N=C/c2ccccc2[N+](=O)[O-])nc(-n2nc(C)cc2C)n1,80,-9,-4,4,12,·,·
N=c1c(C(=O)NCc2ccco2)cc2c(=O)n3ccccc3nc2n1Cc1ccc(Cl)cc1,153,1,-3,4,18*,7,-1
O=C(OCCOCCN=C1NS(=O)(=O)c2ccccc21)c1ccccc1Br,119,-15,-6,1,0,·,·
Cc1nc(S/C(=C/c2ccc(-c3cc(Cl)ccc3C)o2)C(=O)O)n[nH]1,145,-16,0,3,19*,18*,1
Cc1cccn2c(=O)nc(SCC(=O)NCCc3ccccc3)nc12,228,142,8,-1,-2,·,·
O=C(Nc1ccc(N2CCCC2)cc1)c1cccc(-c2cc3ccccc3oc2=O)c1,201,2,-1,2,13,·,·
CC(C)(C)c1ccc(C(=O)Nc2ccccc2Cl)cc1,383,1,-3,-2,3,·,·
O=[N+]([O-])c1ccc(Oc2cccc(Br)c2)c2ccncc12,128,1,-5,1,3,·,·
COc1ccc(-c2ccc(C#N)c(SCC(=O)OCc3ccccc3)n2)cc1OC,351,3,-1,4,-3,·,·
C#CCNC(=O)C1=C[C@@H](c2csc3ccccc23)C[C@@H](OCc2ccc(CO)cc2)O1,407,-7,-8,5,73*,2,1
CCCc1cc(=O)[nH]c(SCC(=O)NCC2COc3ccccc3O2)n1 (configuration not stated),219,·,12,0,-2,·,·
O=C(CNC(=O)c1ccc(Cl)cc1)OCC(=O)c1ccccc1,233,5,1,2,0,·,·
O=c1[nH]c2ccc(NC(=S)NC3CCCCC3)cc2[nH]1,112,-25,-1,2,-2,·,·
COc1cc(OC)cc(C(=O)NCC(=O)OCc2nc3ccccc3s2)c1,260,41,1,-3,1,·,·
Cc1ccc(Cl)cc1NC(=O)C1CC1c1ccccc1 (configuration not stated),294,3,1,1,2,·,·
CCOC(=O)c1cnc(-n2nc(C)cc2C)nc1NC(C)c1ccccc1 (configuration not stated),411,-5,-8,2,39*,53*,5
C=CCOc1ccc(C2=NOC(C(=O)Nc3ccc4c(c3)OCCO4)C2)cc1 (configuration not stated),157,-28,-2,5,0,·,·
O=S1(=O)CC(N2CC=CC2)CN1Cc1ccccc1 (configuration not stated),·,·,0,·,·,·,·
CCCCN(C=O)c1c(CC)nc2c(OCC(=O)C(C)(C)C)cccn12,·,·,10,·,·,·,·
O=C(N/N=C/c1ccccn1)c1cc(-c2cccc3ccccc23)n[nH]1,154,3,-1,1,19*,27*,3
O=C(N/N=C/c1cc([N+](=O)[O-])ccc1O)c1cccc(N2CCCC2=O)c1,272,-5,-23,3,25*,21*,-5
SMILES,T cell modulator,JMJD2C inh,m5-HT2A agonist,PP5 primary,PP1 inh,PP1 inh confirm,PP5 inh counter
CC(C)(C)c1ccc(C(=O)NCC(=O)OCC(=O)c2ccc3c(c2)-c2ccccc2C3)cc1,256,-7,0,2,20*,14,0
Cc1cc(NC(=O)c2ccc([N+](=O)[O-])cc2Cl)no1,217,6,4,0,0,·,·
O=C(O)C1C2CCC(O2)C1C(=O)Nc1ccc(Br)cc1F (configuration not stated),188,5,2,66*,58*,14,21*
COC(=O)CN1C(=O)C(O)(CC(=O)c2ccccc2)c2ccccc21 (configuration not stated),190,-7,0,4,-4,·,·
CCc1ccc(-c2cc(C(=O)N/N=C/c3ccccn3)[nH]n2)cc1,538,-12,-2,1,15,·,·
COC(=O)c1sc(NC(=O)COc2cccnc2[N+](=O)[O-])c(C(=O)OC)c1C,115,-4,7,5,27*,15,0
O=[N+]([O-])c1ccc(CCNc2cccc3ccccc23)c([N+](=O)[O-])c1,220,-6,-3,1,25*,24*,-2
CCN1CCN(c2ccc(S(=O)(=O)N3CCCCC3)cc2NC(=O)/C=C/c2ccc(Cl)cc2)CC1,·,·,-17,·,·,·,·
CCn1cc(C(=O)NCc2ccc(C)cc2)c(=O)c2cc(S(=O)(=O)N(C)C)ccc21,661,-15,4,1,-1,·,·
O=C(NC1CCCC1)c1nc2c(nnn2Cc2cccc(Cl)c2)c(=O)[nH]1,599,3,-1,-2,21*,9,-2
Oc1ccccc1-c1nc(NCc2ccco2)c2ccccc2n1,223,8,0,0,2,·,·
CC1CCN(c2c(NCC3CCC(C(=O)NCCc4ccccc4)CC3)c(=O)c2=O)CC1 (configuration not stated),144,10,2,1,-3,·,·
COc1cc(NC(=O)Cc2c(C(=O)O)[nH]c3ccccc23)cc(OC)c1OC,243,0,0,0,18*,2,-1
ClC(Cl)(Cl)c1nc(N/N=C/c2ccncc2)c2ccccc2n1,263,-11,0,1,22*,18*,-3
COc1cccc(-c2cc(N)nn2C(=O)Nc2ccc(Cl)cc2)c1,569,-9,13,3,23*,17*,7
COc1ccccc1NS(=O)(=O)c1cc(NC(=O)c2ccc3c(c2)OCCO3)ccc1C,419,9,1,5,2,·,·
Cc1nn(CC(=O)Nc2ccc3c(c2)nc2n3CCN(C3CCCCC3)C2)c(=O)c2ccccc12,516,4,2,3,20*,6,0
CN1CCc2c(sc3nc(NCCO)n(-c4cccc(Cl)c4)c(=O)c23)C1,160,0,1,3,-1,·,·
CCc1ccc(N=Nc2ccc(O)c3[nH]cnc23)cc1,490,8,-10,0,21*,10,-1
